In ChEMBL document CHEMBL1123695, “Synthesis and 3'-substituent effects of some 7 alpha-methoxy-1-oxacephems on antibacterial activity and alkaline hydrolysis rates” (1987):
Values after ≈ are worked out from the molar mass of the structure shown.

What was measured:
Type in all cases: functional
Escherichia coli [1] = experiment: Antibacterial activity against Escherichia coli (H) a sensitive gram-negative bacteria
Procedure, shortened: (§1)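 Agar dilution on sensitivity test agar containing serial twofold antibiotic dilutions. Overnight tryptosoy broth cultures were diluted in the same broth to about 10^6 cells/mL, and one loopful was applied with an inoculating device. Plates were incubated at 37 °C for 18-20 h. MIC was taken as the lowest concentration inhibiting visible growth, in micrograms per milliliter.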

Bacteria [2] = experiment: Geometric mean of the four MIC's of different sensitive gram negative bacteria expressed
Escherichia coli [3] = experiment: Antibacterial activity against Escherichia coli (EC-14) a sensitive gram-negative bacteria; procedure, shortened: as §1
Klebsiella pneumoniae = experiment: Antibacterial activity against Kleb. pneumoniae (SRL-1) a sensitive gram-negative bacteria; procedure, shortened: as §1
Escherichia coli [4] = experiment: Antibacterial activity against Escherichia coli (NIHJ JC-2) a sensitive gram-negative bacteria; procedure, shortened: as §1
Bacteria [5] = experiment: Geometric mean of the four MIC's of different sensitive gram negative bacteria.

MIC (Escherichia coli [1]) [µg/mL]	MIC (Escherichia coli [3]) [µg/mL]	MIC (Klebsiella pneumoniae) [µg/mL]	MIC (Escherichia coli [4]) [µg/mL]	Compound	Geometric mean (Bacteria [2]) [µM]	Geometric mean (Bacteria [5]) [µM]
12.5 (≈ 29.5 µM)	12.5 (≈ 29.5 µM)	12.5 (≈ 29.5 µM)	12.5 (≈ 29.5 µM)	CO[C@@]1(NC(=O)Cc2ccccc2)C(=O)N2C(C(=O)[O-])=C(C[n+]3ccccc3)COC21 (stereo not given in full)	29.5	–
0.78	0.78	3.13	3.13	CO[C@@]1(NC(=O)Cc2ccccc2)C(=O)N2C(C(=O)[O-])=C(COC(N)=O)COC21.[Na+] (stereo not given in full)	3.66	–
0.1	0.39	0.39	0.78	CO[C@@]1(NC(=O)Cc2ccccc2)C(=O)N2C(C(=O)[O-])=C(CSc3nnnn3C)CO[C@@H]21.[Na+]	0.684	–
25	50	50	100	CO[C@@]1(NC(=O)Cc2ccccc2)C(=O)N2C(C(=O)[O-])=C(CO)CO[C@@H]21.[Na+]	130	–
25	100	50	200	COCC1=C(C(=O)[O-])N2C(=O)[C@](NC(=O)Cc3ccccc3)(OC)[C@H]2OC1.[Na+]	178	–
12.5	25	25	50	CO[C@@]1(NC(=O)Cc2ccccc2)C(=O)N2C(C(=O)[O-])=C(CC#N)CO[C@@H]21.[Na+]	63.6	–
0.78	3.13	1.56	3.13	CO[C@@]1(NC(=O)Cc2ccccc2)C(=O)N2C(C(=O)[O-])=C(COC(C)=O)CO[C@@H]21.[Na+]	4.36	–
100	100	100	200	CO[C@@]1(NC(=O)Cc2ccccc2)C(=O)N2C(C(=O)[O-])=C(C)CO[C@@H]21.[Na+]	–	323
50	200	100	> 400	CO[C@@]1(NC(=O)Cc2ccccc2)C(=O)N2C(C(=O)[O-])=C(CSC)CO[C@@H]21.[Na+]	406	–
